Reference: PubChem BioAssay
Inconclusive results are not listed.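 The calls were made as follows, unless noted: active = inhibition over a set limit, the all-compound mean plus 3 SD, in both replicate runs; inconclusive = over that limit in just one replicate run; inactive = at or under that limit in both runs.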

Columns and labels:
[1] = S. cerevisiae growth inhibition in permissive medium (OD615), pilot counter-assay for S. cerevisiae lifespan shortening project, permissive growth control (AID 705;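 active = growth inhibition above 25% in both replicates, a cutoff set 3 SD above the mean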); details: OD615, 24 h, at 10 µM, active compounds read high
How it was run: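 System: engineered DeaD yeast; Medium: permissive raffinose/galactose medium; Compound dosing: 10 µM single dose, 0.25% DMSO; Incubation: 4 h cell pre-growth, 24 h exposure at 30 °C; Technique: OD at 615 nm; Evaluation: growth inhibition from lowered OD615 after 24 h.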

[2] = S. cerevisiae growth inhibition in restrictive medium, OD615, pilot screen, restrictive growth control, yeast lifespan reduction project (AID 706;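 active = growth inhibition above a set limit, 3 SD over mean compound inhibition, in both replicates, cut at about 43% in these data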;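 also: modified DeaD lifespan yeast strain shifted to restrictive glucose medium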); details: OD615, 48 h, at 10 µM, active compounds read high
How it was run: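 Material: modified S. cerevisiae; buffer or medium: CSMM-D glucose medium; doses: one concentration, 10 µM final, 0.25% DMSO; incubation: 48 h compound exposure at 30 °C; detection: optical density at 615 nm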

[3] = doxorubicin toxicity protection in MRP-1 cells – H69AR cells, CellTiter-Glo, duplicate, MRP-1 activator project, pilot screen (AID 807;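 active = viability increase at or above a cutoff of the median across tested compounds plus 3 SD, cut at about 8.5% in these data, passing the limit was not always enough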;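 also: compound pretreatment 18-22 h then 72 h combined with doxorubicin; 0% = doxorubicin alone and 100% = vehicle without doxorubicin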); details: H69AR viability with doxorubicin, CellTiter-Glo luminescence; at 10 µM; active compounds read high
[4] = viability of HCT116 without oncogenic beta-catenin – human colon tumor cells, pilot screen (AID 823;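 active = cell viability at or below a set limit in both duplicate runs, the limit being the all-compound median minus 4 SD, cut at about 23% in these data, passing the limit was not always enough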;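 also: 0% = wells killed by 20 µM Hyamine and 100% = untreated DMSO cell wells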); details: HCT116 beta-catenin knockout viability, CellTiter-Glo, 60 h; at 10 µM; active compounds read low
[5] = viability of PTEN-null HCT116 cells – cell-based, HCT116 clonal line, CellTiter-Glo, pilot screen (AID 824;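 active = viability at or below 27.92% in each of two runs, the all-compound median minus 4 SD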;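 also: 0% = 20 µM Hyamine control and 100% = vehicle cell control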); details: HCT116 PTEN-deleted viability, 60 h, at 10 µM, active compounds read low
[6] = RAM pathway blockade in budding yeast – dse1pr::URA3 reporter, 5-FOA selection, pilot screen (AID 869);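 also: 0% = DMSO wells with no growth and 100% = 10 µM 1-NA-PP1 with full growth; RAM network block rescues cells from 5-FOA so hits raise OD615 growth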; details: S. cerevisiae dse1pr::URA3 5-FOA growth, OD615, 2 d; at 10 µM; active compounds read high; strain carries analog-sensitive mutant Cbk1 kinase
[7] = RAM signaling pathway blockade in yeast – S. cerevisiae, Pdr1DBD-CYC8 efflux-inhibited sensitized strain, primary screen (AID 1298;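 active = RAM network inhibition above 8.4% in each of two replicates, 3 SD over the compound average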;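 also: 0% = DMSO untreated cells without growth and 100% = 10 µM 1-NA-PP1 full growth; higher means more yeast growth rescued from 5-FOA killing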); details: S. cerevisiae cbk1-as DSE1-URA3 strain, 5-FOA growth OD615, 2 d; at 50 µM; active compounds read high

CC1CC(C)CN(c2nc3c(c(=O)[nH]c(=O)n3C)n2CCSc2nc3ccccc3o2)C1 (configuration not stated)
inactive: growth inhibition [1] -8.58% | growth inhibition [2] -7.3% | viability increase [3] -2.41% | viability [4] 93.2% | viability [5] 93.6% | inhibition [6] 0.335% | RAM network inhibition [7] -0.32%

C=C(C)CSc1nc2c(cc1C#N)CCC2
inactive: growth inhibition [1] 9.43% | growth inhibition [2] 21.6% | viability increase [3] 1.11% | viability [4] 99.4% | viability [5] 99.1% | inhibition [6] 2.3% | RAM network inhibition [7] 1.58%

CN(C)CCCCCNCCCNC(=O)/C=N\O
inactive: growth inhibition [1] -2.17% | growth inhibition [2] 3.62% | viability increase [3] 0.12% | viability [4] 98.3% | viability [5] 103% | inhibition [6] 3.2% | RAM network inhibition [7] 1.4%

CCC(=O)N1C(C(=O)N2CCCC2)CSC1c1ccc(OC)cc1 (configuration not stated)
inactive: growth inhibition [1] -12.1% | growth inhibition [2] -12.3% | viability increase [3] -3.3% | viability [4] 96% | viability [5] 97.5% | inhibition [6] -0.035% | RAM network inhibition [7] 0.53%

Cc1ccsc1-c1nc(CSCC(=O)N2CCN(c3ccccc3)CC2)c(C)o1
inactive: growth inhibition [1] -4.56% | growth inhibition [2] 26.6% | viability increase [3] -3.18% | viability [4] 61.6% | viability [5] 65.6% | inhibition [6] 0.75% | RAM network inhibition [7] 7.89%

CCC(=O)N1CC2(C)CN(C(=O)CC)CC(C)(C1)C2
inactive: growth inhibition [1] -6.27% | growth inhibition [2] -24.9% | viability increase [3] -0.75% | viability [4] 95.3% | viability [5] 97% | inhibition [6] 1.59% | RAM network inhibition [7] -0.16%

Cn1c(SCc2c(F)cccc2Cl)nnc1-c1cnccn1
inactive: growth inhibition [1] 3.5% | growth inhibition [2] 9.8% | viability increase [3] -0.67% | viability [4] 96.5% | viability [5] 93.8% | inhibition [6] 1.94% | RAM network inhibition [7] 5.07%

Cc1cc(NC(=O)c2cc(CC(C)C)on2)no1
inactive: growth inhibition [1] -5.71% | growth inhibition [2] -12.5% | viability increase [3] -1.75% | viability [4] 106% | viability [5] 94.5% | inhibition [6] 0.67% | RAM network inhibition [7] 6.04%

Cc1ccc2c(c1)N(CCCC(=O)NCCCN1CCCC1=O)C(=O)CO2
inactive: growth inhibition [1] -11.1% | growth inhibition [2] -13.3% | viability increase [3] -2.09% | viability [4] 98.2% | viability [5] 94% | inhibition [6] 1.64% | RAM network inhibition [7] 1.27%

CCOc1ccccc1NC(=O)C1CCN(S(=O)(=O)c2ccc(OC)c(OC)c2)CC1
inactive: growth inhibition [1] -4.97% | growth inhibition [2] -2.79% | viability increase [3] -2.46% | viability [4] 95% | viability [5] 98.1% | inhibition [6] 0.085% | RAM network inhibition [7] 0.83%

Cc1c(/C=N/n2cnnc2)c2ccccc2n1C
inactive: growth inhibition [1] -2.21% | growth inhibition [2] 11.6% | viability increase [3] -1.49% | viability [4] 98.7% | viability [5] 95.3% | inhibition [6] -0.13% | RAM network inhibition [7] 4.77%

COc1ccc(C2C(C(=O)Nc3cccc(C)n3)c3ccccc3C(=O)N2C)cc1 (configuration not stated)
inactive: growth inhibition [1] -11.3% | growth inhibition [2] -6.23% | viability increase [3] -0.69% | viability [4] 101% | viability [5] 93.9% | inhibition [6] 1.39% | RAM network inhibition [7] 2.93%

C=CCOn1c(=O)c(C)[n+]([O-])c2ccccc21
inactive: growth inhibition [1] -11.6% | growth inhibition [2] -14.3% | viability increase [3] -0.5% | viability [4] 105% | viability [5] 98.2% | inhibition [6] -0.085% | RAM network inhibition [7] 5.63%

COc1ccc(C2C(C(=O)N3CCN(c4ccc(OC)cc4)CC3)c3ccccc3C(=O)N2C)cc1 (configuration not stated)
inactive: growth inhibition [1] 1.52% | growth inhibition [2] -0.315% | viability increase [3] -0.98% | viability [4] 60.6% | viability [5] 61.9% | inhibition [6] 0.215% | RAM network inhibition [7] 0.86%

COc1ccc(CNC(=O)C2CCN(S(=O)(=O)c3cccc4cccnc34)CC2)cc1
inactive: growth inhibition [1] -9.14% | growth inhibition [2] 3.15% | viability increase [3] 0.11% | viability [4] 99.9% | viability [5] 92.2% | inhibition [6] 2.6% | RAM network inhibition [7] 2.66%

O=C(Nc1ccc(N2CCN(C(=O)c3ccccc3)CC2)c(Cl)c1)c1ccco1
inactive: growth inhibition [1] 4.29% | growth inhibition [2] 14.1% | viability increase [3] -3.69% | viability [4] 67% | viability [5] 75.9% | inhibition [6] 3.31% | RAM network inhibition [7] 5.57%

Cn1c(C(=O)NCCN2CCN(Cc3ccccc3)CC2)cc2c(=O)n(C)c3ccccc3c21
inactive: growth inhibition [1] -0.4% | growth inhibition [2] 5.33% | viability increase [3] -6.61% | viability [4] 78.5% | viability [5] 79% | inhibition [6] -0.115% | RAM network inhibition [7] 2.19%

O=C(CCCCn1c(=O)[nH]c2ccccc2c1=O)N1CCN(c2ncccn2)CC1
inactive: growth inhibition [1] -13.4% | growth inhibition [2] -20.2% | viability increase [3] -1.54% | viability [4] 104% | viability [5] 105% | inhibition [6] 0.76% | RAM network inhibition [7] 0.58%

CCC(C)NC(=O)c1cc(-c2ccccc2O)on1 (configuration not stated)
inactive: growth inhibition [1] -10.7% | growth inhibition [2] -4.76% | viability increase [3] -1.23% | viability [4] 94% | viability [5] 86.2% | inhibition [6] 1.73% | RAM network inhibition [7] 2.61%

OC(CN1C2=NCCCN2c2ccccc21)c1ccc(Cl)cc1 (configuration not stated)
inactive: growth inhibition [1] -8.91% | growth inhibition [2] 2.81% | viability increase [3] -4.02% | viability [4] 73.8% | viability [5] 76.1% | inhibition [6] 1.26% | RAM network inhibition [7] 3.02%

CCN(Cc1ccccc1)C(=O)Cn1cc2c(n1)CCCC2
inactive: growth inhibition [1] -5.23% | growth inhibition [2] -2.12% | viability increase [3] 1.91% | viability [4] 94% | viability [5] 92.5% | inhibition [6] 2.06% | RAM network inhibition [7] -1.27%

CCOC(=O)C1CCN(CC(O)COc2ccc(C(C)(C)CC)cc2)CC1 (configuration not stated)
inactive: growth inhibition [1] -14% | growth inhibition [2] -10.4% | viability increase [3] -4.71% | viability [4] 65.6% | viability [5] 73.5% | inhibition [6] -0.58% | RAM network inhibition [7] 0.78%

CCc1ccccc1N1CC23C=CC(O2)C(C(=O)OC)C3C1=O (configuration not stated)
inactive: growth inhibition [1] -17.5% | growth inhibition [2] -18.8% | viability increase [3] -0.91% | viability [4] 92.7% | viability [5] 99% | inhibition [6] 0.9% | RAM network inhibition [7] 5.27%

Cc1c(-n2cc(C(=O)O)c(=O)c3cc(F)c(N4CCCC4)c(F)c32)c(=O)n(-c2ccccc2)n1C
inactive: growth inhibition [1] -5.81% | growth inhibition [2] -11.4% | viability increase [3] -2.19% | viability [4] 98.8% | viability [5] 87.8% | inhibition [6] 2.6% | RAM network inhibition [7] 5.65%

COc1ccc(OC)c(N(CC(=O)NCc2ccccn2)S(C)(=O)=O)c1
inactive: growth inhibition [1] -0.79% | growth inhibition [2] -6.94% | viability increase [3] -2.27% | viability [4] 98.1% | viability [5] 96.3% | inhibition [6] 1.44% | RAM network inhibition [7] 0.46%

CCOC(=O)C1Cn2c(nc3c(c2=O)C(C)(CC)Cc2ccccc2-3)S1 (configuration not stated)
inactive: growth inhibition [1] -4.55% | growth inhibition [2] 5.55% | viability increase [3] -2.18% | viability [4] 82.1% | viability [5] 77.7% | inhibition [6] 1.5% | RAM network inhibition [7] 3.03%

CCS(=O)(=O)n1nc(-c2ccccc2)cc1N
inactive: growth inhibition [1] -3.12% | growth inhibition [2] -16.4% | viability increase [3] -1.52% | viability [4] 98.7% | viability [5] 96.7% | inhibition [6] 0.555% | RAM network inhibition [7] 1.53%

COc1ccc(OCCSc2nnc(-c3ccccc3)n2N)cc1
inactive: growth inhibition [1] -2.49% | growth inhibition [2] -12.7% | viability increase [3] 0.25% | viability [4] 89.8% | viability [5] 92.5% | inhibition [6] 1.27% | RAM network inhibition [7] 5.07%

O=S(=O)(NCc1ccc2c(c1)OCO2)c1cnc[nH]1
inactive: growth inhibition [1] -5.07% | growth inhibition [2] 0.305% | viability increase [3] 1.17% | viability [4] 107% | viability [5] 106% | inhibition [6] 0.885% | RAM network inhibition [7] 0.72%

CCc1nc(C)cn1S(=O)(=O)c1ccc(Cl)c(Cl)c1Cl
inactive: growth inhibition [1] -6.5% | growth inhibition [2] -13.9% | viability increase [3] -0.17% | viability [4] 99.3% | viability [5] 98.7% | inhibition [6] 0.805% | RAM network inhibition [7] 7.3%

CCCCOc1ccc(C2(C)CC(=O)NC2=O)cc1 (configuration not stated)
inactive: growth inhibition [1] 19.7% | growth inhibition [2] 10.9% | viability increase [3] -1.56% | viability [4] 95.3% | viability [5] 91.8% | inhibition [6] 0.425% | RAM network inhibition [7] -1.18%

CCOc1ncccc1C(=O)OCC(=O)Nc1cc(C(=O)OC)ccc1C(=O)OC
inactive: growth inhibition [1] -16.9% | growth inhibition [2] -12.9% | viability increase [3] -2.69% | viability [4] 90.1% | viability [5] 92.4% | inhibition [6] 2.11% | RAM network inhibition [7] 5.66%

Cc1ccc(-n2c(SCC(=O)Nc3nccs3)nc3c(c2=O)SCC3)cc1
inactive: growth inhibition [1] -10.3% | growth inhibition [2] -5.16% | viability increase [3] -6.87% | viability [4] 94.2% | viability [5] 92.2% | inhibition [6] 3.41% | RAM network inhibition [7] 6.62%

CCc1nccn1S(=O)(=O)c1ccc2ccccc2c1
inactive: growth inhibition [1] 0.77% | growth inhibition [2] -2.31% | viability increase [3] -1.22% | viability [4] 102% | viability [5] 103% | inhibition [6] 0.7% | RAM network inhibition [7] 3.49%

CN1C[N+]([O-])=C(c2ccccc2)C1(C)C
inactive: growth inhibition [1] -1.95% | growth inhibition [2] -8.32% | viability increase [3] -2.64% | viability [4] 98.7% | viability [5] 91.2% | inhibition [6] 0.69% | RAM network inhibition [7] 1.81%

CCCC(=O)N(Cc1cc2cc(C)ccc2[nH]c1=O)c1ccccc1OC
inactive: growth inhibition [1] 1.1% | growth inhibition [2] 1.19% | viability increase [3] -0.05% | viability [4] 80.7% | viability [5] 78% | inhibition [6] 1.04% | RAM network inhibition [7] 9.81%
